We go through one compound from article PMC3171567 (Steroids, 2011).

In one assay the test system is LAPC-4 xenografts. The assay is described as follows: LAPC-4 prostate cancer xenograft anti-tumor efficacy. In kind it is in vivo, male SCID mice.
Another assay deals with LNCaP cells. In words: Cell proliferation / viability XTT assay, LNCaP. In kind it is cell-based. The note with it: Homo sapiens, read-out: Cell growth inhibition GI50 LNCaP.
For assay [1], the system named is prostate, seminal vesicles, and the testes. The assay is described as follows: Urogenital tissue weights in LAPC-4 xenograft mice. In kind it is in vivo, male SCID mice. As to conditions: 31 days, 0.15 mmol/kg; 3 and 5 s.c. b.i.d., 4 and 5-acetate p.o. The method in brief: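 Male SCID mice, 4–6 weeks old, housed pathogen-free with food and water ad libitum. LAPC-4 cells were scraped into DPBS, pelleted and resuspended in Matrigel (10 mg/ml) at 2.0 × 10^7 cells/mL before inoculation. Vehicle was 0.3% HPC; test compounds were given at 0.15 mmol/kg. After 31 days of treatment, prostate, seminal vesicles and testes were excised and weighed and compared with vehicle controls.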

The test system of the next assay is LAPC-4 cells. In words: Cell proliferation / viability XTT assay, LAPC-4. In kind it is cell-based. As to conditions: Homo sapiens, LAPC4, read-out: Cell growth inhibition GI50 LAPC-4. Summed up: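 Cells moved to steroid-free medium (phenol red-free RPMI, 5% dextran-coated charcoal-treated serum, 1% penicillin/streptomycin) 3 days before plating at 1.5 × 10^4 cells/well. After 24 h attachment, they were given steroid-free medium with ethanol vehicle, androgens and/or test compound, changed every three days. Viability was read by XTT absorbance on day 7. Each result is the average of at least three wells.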

Another assay addresses human CYP17 (Homo sapiens, UniProt P05093). As to conditions: read-out: CYP17 IC50; value for 5; cited from earlier work.

Chain of human CYP17 (P05093 whole entry): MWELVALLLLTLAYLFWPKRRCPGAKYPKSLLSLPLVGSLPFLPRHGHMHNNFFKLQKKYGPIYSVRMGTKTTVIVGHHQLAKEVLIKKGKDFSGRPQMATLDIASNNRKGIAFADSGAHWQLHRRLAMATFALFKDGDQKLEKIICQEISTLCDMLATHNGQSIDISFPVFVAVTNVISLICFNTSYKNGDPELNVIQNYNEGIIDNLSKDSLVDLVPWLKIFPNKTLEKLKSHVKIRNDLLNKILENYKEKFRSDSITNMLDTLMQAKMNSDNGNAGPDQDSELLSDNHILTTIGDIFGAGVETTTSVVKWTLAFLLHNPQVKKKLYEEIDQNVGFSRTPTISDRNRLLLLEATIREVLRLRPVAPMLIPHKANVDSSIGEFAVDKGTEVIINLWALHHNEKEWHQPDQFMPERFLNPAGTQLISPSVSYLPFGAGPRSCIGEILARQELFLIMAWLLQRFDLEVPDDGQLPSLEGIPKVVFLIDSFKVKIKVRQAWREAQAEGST

`C[C@]12CC[C@H](O)CC1=CC[C@@H]1[C@@H]2CC[C@]2(C)C(n3cnc4ccccc43)=CC[C@@H]12` [Compound 5, 3β-Hydroxy-17-(1H-benzimidazol-1-yl)androsta-5,16-dien]: in the assay with LAPC-4 xenografts (first study, 0.15 mmol/kg s.c. b.i.d.), the “inhibition of growth of LAPC-4 tumors (in words)” value is listed as “most effective therapy in inhibiting the growth of LAPC-4 tumors”. The “average tumor volume on day 31 (in words)” value in the assay on LAPC-4 xenografts (first study, 0.15 mmol/kg s.c. b.i.d., vs control p = 0.0001, 4 p = 0.005, 3 p = 0.053, 5-acetate p = 0.006) is “smaller average tumor volume on day 31”. Further, the “final tumor weights (in words)” value with LAPC-4 xenografts (first study, 31 days of treatment, vs control, 3, and castration, p < 0.05) is given as “significantly reduced”. In addition, the “oral activity (in words)” value in the assay with LAPC-4 xenografts (preclinical studies) is on record as “not orally active”. Further, the “effect on LAPC-4 tumor growth (in words)” value in the assay with LAPC-4 xenografts (third study, 0.15 mmol/kg s.c. once daily) is “did not have a significant effect on tumor growth”. The GI50 – broadly, the concentration at which growth is held to half of that of the control – with LNCaP cells stood at 6 µM. Moreover, in assay [1], the “prostate size/weight (in words)” value is on record as “reduced the size of the prostate, although the reduction was not quite significant”; the “seminal vesicles size/weight (in words)” value was “significantly reduced the size of the seminal vesicles and testes”; the “testes size/weight (in words)” value was “significantly reduced the size of the seminal vesicles and testes”. Also, the GI50 in the assay on LAPC-4 cells came to 3.2 µM. Further, the IC50 – broadly, the point on the concentration scale where inhibition reaches its midpoint – at human CYP17 was 47 nM.
